{"data": "Results gathered from unrelated publications", "matrix": "plasma", "note": "Each line is one published result; the experiments were not run side by side."}
{"SMILES": "Oc1cc(O)c2c(c1)O[C@@H](c1ccc(O)c(O)c1)[C@@H](O)C2", "host": "human", "route": "oral", "dose": "100 mg", "setting": "single dose", "AUC(0-t)": "14.2 ng·h/mL"}
{"SMILES": "COc1cc2c(Nc3ccc(Br)cc3F)ncnc2cc1OCC1CCN(C)CC1", "host": "human", "route": "oral", "dose": "65 mg/m²", "setting": "multiple doses, patients", "AUC(0-t)": "18900 ng·h/mL"}
{"SMILES": "CCOc1cc2ncc(C#N)c(Nc3ccc(OCc4ccccn4)c(Cl)c3)c2cc1NC(=O)/C=C/[C@H]1CCCN1C", "host": "human", "route": "oral", "dose": "80 mg", "setting": "single dose", "AUC(0-t)": "357 ng·h/mL"}
{"SMILES": "CCCCC1=NC2(CCCC2)C(=O)N1Cc1ccc(-c2ccccc2S(=O)(=O)Nc2noc(C)c2C)c(COCC)c1", "host": "human", "route": "oral", "dose": "800 mg", "setting": "single dose, fed, healthy volunteers, tablet", "AUC(0-t)": "169000 ng·h/mL"}
{"SMILES": "C[C@@H](Nc1cc(F)cc(F)c1)c1cc(C(=O)N(C)C)cc2c(=O)cc(N3CCOCC3)oc12", "host": "human", "route": "oral", "dose": "30 mg", "setting": "single dose, patients", "AUC(0-t)": "599 ng·h/mL"}
{"SMILES": "OC[C@H]1O[C@@H](c2ccc(Cl)c(Cc3ccc(O[C@H]4CCOC4)cc3)c2)[C@H](O)[C@@H](O)[C@@H]1O", "host": "human", "route": "oral", "dose": "10 mg", "setting": "single dose", "AUC(0-t)": "1.63 µM·h"}
{"SMILES": "C[C@@H](Oc1ccc(S(C)(=O)=O)cc1C(=O)N1C[C@@H]2C[C@]2(c2cc(C(F)(F)F)on2)C1)C(F)(F)F", "host": "human", "route": "oral", "dose": "25 mg", "AUC(0-t)": "12 µM·h"}
{"SMILES": "COCCOc1cnc2ccn([C@H](C)c3nnc4c(F)cc(-c5cnn(C)c5)cn34)c(=O)c2c1", "host": "human", "route": "oral", "dose": "150 mg", "setting": "multiple doses, once daily, patients", "AUC(0-t)": "31900 ng·h/mL"}
{"SMILES": "O=C(O)C[C@H](O)C[C@H](O)/C=C/c1c(C2CC2)nc2ccccc2c1-c1ccc(F)cc1", "host": "human", "route": "oral", "dose": "2 mg", "setting": "single dose, fed, healthy volunteers, tablet", "AUC(0-t)": "292 ng·h/mL"}
{"SMILES": "CC(C)n1cc(C#N)c2cc(-n3cc(C(=O)O)cn3)ccc21", "host": "human", "route": "oral", "dose": "400 mg", "setting": "single dose, fasted, healthy volunteers", "AUC(0-t)": "91500 ng·h/mL"}
{"SMILES": "CO[C@@H]1[C@H](OC(=O)N2CC(CCN3CCOCC3)C2)CC[C@]2(CO2)[C@H]1[C@@]1(C)O[C@@H]1CC=C(C)C", "host": "human", "route": "subcutaneous", "dose": "0.6 mg", "setting": "single dose, healthy volunteers", "AUC(0-t)": "1.21 ng·h/mL"}
{"SMILES": "COc1ccc([C@@H]2CN(C(=O)[C@@H](O)CO)C[C@@]2(C)[C@@H](C)O)cc1OC1CN(c2ccc(C)cn2)C1", "host": "human", "route": "oral", "dose": "5 mg", "setting": "single dose, healthy volunteers", "AUC(0-t)": "1590 ng·h/mL"}
{"SMILES": "C[C@@]1(c2cc(NC(=O)c3ccc(C#N)cn3)ccc2F)C=CSC(N)=N1", "host": "human", "route": "oral", "dose": "30 mg", "setting": "single dose", "AUC(0-t)": "2510 ng·h/mL"}
{"SMILES": "Cc1nc(NC(=O)N2CCC[C@H]2C(N)=O)sc1-c1ccnc(C(C)(C)C(F)(F)F)c1", "host": "human", "route": "oral", "dose": "90 mg", "setting": "patients", "AUC(0-t)": "7600 ng·h/mL"}
{"SMILES": "C[C@@H](c1ccc2nccn2c1)n1nnc2ncc(-c3cnn(C)c3)nc21", "host": "human", "route": "oral", "dose": "200 mg", "AUC(0-t)": "3980 ng·h/mL"}
{"SMILES": "CC(C)(O)c1ccccc1-c1ccc2[nH]c(/C=C/c3ccc(C(F)(F)F)cc3)nc2c1", "host": "male human", "route": "oral", "dose": "5 mg", "setting": "single dose, fasted", "AUC(0-t)": "350 ng·h/mL"}
{"SMILES": "O=C(/C=C/c1cccc(S(=O)(=O)Nc2ccccc2)c1)NO", "host": "human", "route": "intravenous", "dose": "1900 mg/m²", "setting": "patients", "AUC(0-t)": "72100 ng·h/mL"}
{"SMILES": "NS(=O)(=O)c1ccc(NC(=O)Nc2ccc(F)cc2)cc1", "host": "human", "route": "oral", "dose": "500 mg", "setting": "multiple doses, once daily", "AUC(0-t)": "62200 ng·h/mL"}
{"SMILES": "FC(F)(F)c1ccc(CNc2ccc(Cc3c[nH]c4ncc(Cl)cc34)cn2)cn1", "host": "human", "route": "oral", "dose": "1200 mg", "setting": "multiple doses, patients", "AUC(0-t)": "29500 ng·h/mL"}
{"SMILES": "CC(C)c1nc(N(C)S(C)(=O)=O)nc(-c2ccc(F)cc2)c1/C=C/[C@@H](O)C[C@@H](O)CC(=O)O", "host": "human", "route": "oral", "dose": "20 mg", "AUC(0-t)": "48.6 ng·h/mL"}
{"SMILES": "C[C@@H](Oc1ccc(S(C)(=O)=O)cc1C(=O)N1C[C@@H]2C[C@]2(c2cc(C(F)(F)F)on2)C1)C(F)(F)F", "host": "human", "route": "oral", "dose": "25 mg", "setting": "fed, tablet", "AUC(0-t)": "11 µM·h"}
{"SMILES": "COc1cc(N2CCC(N3CCN(C)CC3)CC2)ccc1Nc1ncnc(Nc2ccccc2S(=O)(=O)C(C)C)n1", "host": "human", "route": "oral", "dose": "325 mg", "setting": "multiple doses, patients", "AUC(0-t)": "23100 ng·h/mL"}
{"SMILES": "Nc1cc(C(F)(F)F)c(-c2cc(N3CCOCC3)nc(N3CCOCC3)n2)cn1", "host": "human", "route": "oral", "dose": "100 mg/day", "setting": "patients", "AUC(0-t)": "8800 ng·h/mL"}
{"SMILES": "COc1cc2c(cc1OC)CN(CCc1ccc(NC(=O)c3cc(OC)c(OC)cc3NC(=O)c3cnc4ccccc4c3)cc1)CC2", "host": "human", "route": "intravenous", "dose": "2 mg/kg", "setting": "patients", "AUC(0-t)": "11.9 µM·h"}
{"SMILES": "CCO[C@H]1CCN(Cc2c(OC)cc(C)c3[nH]ccc23)[C@H](c2ccc(C(=O)O)cc2)C1", "host": "human", "route": "oral", "dose": "50 mg", "setting": "multiple doses, twice daily, patients", "AUC(0-t)": "8570 ng·h/mL"}
{"SMILES": "CCNCCCNC/C=C\\CNCCCNCC", "host": "human", "route": "intravenous", "dose": "100 mg", "setting": "patients, infusion", "AUC(0-t)": "304 ng·h/mL"}
{"SMILES": "CO[C@H]1CC[C@H](N2C(=O)CNc3ncc(-c4ccc(C(C)(C)O)nc4)nc32)CC1", "host": "human", "route": "oral", "dose": "30 mg", "setting": "multiple doses, patients", "AUC(0-t)": "1440 ng·h/mL"}
{"SMILES": "C#Cc1cccc(Nc2ncnc3cc(OCCOC)c(OCCOC)cc23)c1", "host": "human", "route": "oral", "dose": "100 mg", "setting": "patients", "AUC(0-t)": "21.9 µM·h"}
